In one experiment the test system is A549. The experiment in a line: Cytotoxicity against human A549 cells expressing wild type p53 by MTT assay. The format is functional, cell-based. On the technique in general: Tetrazolium dyes change colour on reduction, which living cells bring about.
Experiment [1] in a line: Cytotoxicity against human NSCLC-N6 cells expressing mutant p53 by MTT assay. It is filed as functional, cell-based. The essentials: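 Cells grown in RPMI 1640 and seeded in 96-well plates (NSCLC-N6 at 10⁵ cells/mL). Cells exposed to drug continuously. Growth measured colorimetrically by mitochondrial reduction of MTT to formazan, with solubilized formazan read at 570 nm. Eight replicates per concentration; control growth from 8 determinations.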

Where [2] appears, read: Homo sapiens, A549, read-out: IC50.
Where [3] appears, read: Homo sapiens, NSCLC-N6, read-out: IC50.

The structures appear in SMILES notation. A value given as a limit tells only on which side of the number the result lay.

For the compound `CCOC(=O)c1oc2cc(O)cc(O)c2c1C`, the concentration for half-maximal inhibition (IC50) stood at 68.6 µM with A549 (setting [2]) and 65.6 µM in experiment [1] (setting [3]).

Turning to `COc1cc(OC)c2c(C)c(C(=O)Nc3ccccc3)oc2c1C(N)=O`, the IC50 (in the experiment on A549 (setting [2]); in experiment [1] (setting [3])) was under 9.3 µM throughout.

Take `COc1cc(OC)c2c(C)c(C(=O)NCc3ccccc3)oc2c1C(N)=O`: the results for the concentration for half-maximal inhibition (IC50) (in the experiment on A549 (setting [2]); in experiment [1] (setting [3])) were 54.8 µM and over 81.4 µM, respectively.

With `COc1cc(OC)c2c(C)c(C=O)oc2c1C(N)=O`, the half-maximal inhibitory concentration (IC50) with A549 (setting [2]) was determined as 63.8 µM; in experiment [1] (setting [3]), 44.4 µM.

For `CCOC(=O)c1oc2c(C(N)=O)c(OC)cc(OC)c2c1C`, the concentration for half-maximal inhibition (IC50) result (with A549 (a549); in experiment [1] (nsclc-n6)) was “Not Active” in each case.

As for `COc1cc(OC)c2c(C)c(C(=O)Nc3ccncc3)oc2c1C(N)=O`, the 50% inhibitory concentration (IC50) (in the experiment on A549 (setting [2]); in experiment [1] (setting [3])) was under 9.3 µM in each case.

Turning to `CCOC(=O)c1oc2c(C(N)=O)c(O)cc(O)c2c1C`, the half-maximal inhibitory concentration (IC50) in the experiment on A549 (setting [2]) is 24 µM; in experiment [1] (setting [3]) it was 32.9 µM.

For the compound `CCOC(=O)c1oc2c(C#N)c(OC)cc(OC)c2c1C`, the IC50 entry (with A549 (a549); in experiment [1] (nsclc-n6)) was “Not Active” each time.

As for `COc1cc(OC)c2c(C)c(C=O)oc2c1Br`, the concentration for half-maximal inhibition (IC50) with A549 (setting [2]) was 49.5 µM; in experiment [1] (nsclc-n6) it was “Not Active”.

In the case of `Cc1c(C=O)oc2cc(O)cc(O)c12`, the 50% inhibitory concentration (IC50) entry (in the experiment with A549 (a549); in experiment [1] (nsclc-n6)) was “Not Active” throughout.

Consider `CCOC(=O)c1oc2c(Br)c(OC)cc(OC)c2c1C`, for which the IC50 (in the experiment with A549 (setting [2]); in experiment [1] (setting [3])) was over 87.4 µM each time.

With `CCOC(=O)c1oc2c(C(N)=O)c(OCc3ccccc3)cc(OCc3ccccc3)c2c1C`, the half-inhibitory concentration (IC50) (with A549 (setting [2]); in experiment [1] (setting [3])) was under 7.2 µM each time.

As for `COc1cc(OC)c2c(C)c(C(=O)Nc3ccccn3)oc2c1C(N)=O`, the half-inhibitory concentration (IC50) (with A549 (setting [2]); in experiment [1] (setting [3])) was over 84.4 µM throughout.

In the case of `Cc1c(C=O)oc2cc(OCc3ccccc3)cc(OCc3ccccc3)c12`, the IC50 (in the experiment on A549 (setting [2]); in experiment [1] (setting [3])) was over 80.6 µM each time.

As to `CCCNC(=O)c1oc2c(C(N)=O)c(OC)cc(OC)c2c1C`, the IC50 (in the experiment on A549 (setting [2]); in experiment [1] (setting [3])) was over 93.6 µM throughout.

For `COc1cc(OC)c2c(C)c(C=O)oc2c1C#N`, the IC50 result (with A549 (a549); in experiment [1] (nsclc-n6)) was “Not Active” each time.

Consider `CCOC(=O)c1oc2cc(OC)cc(OC)c2c1C`, for which the IC50 entry (in the experiment on A549 (a549); in experiment [1] (nsclc-n6)) was “Not Active” each time.

Turning to `COc1cc(OC)c2c(C)c(C(N)=O)oc2c1C(N)=O`, the IC50 is 39.4 µM with A549 (setting [2]) and 22.6 µM in experiment [1] (setting [3]).

For `Cc1c(C=O)oc2c(C(N)=O)c(O)cc(O)c12`, the IC50 in the experiment on A549 (setting [2]) is 108 µM; in experiment [1] (setting [3]), 60.8 µM.

As to `COc1cc(OC)c2c(C)c(C=O)oc2c1`, the IC50 result (in the experiment with A549 (a549); in experiment [1] (nsclc-n6)) was “Not Active” throughout.

Take `CCOC(=O)c1oc2cc(OCc3ccccc3)cc(OCc3ccccc3)c2c1C`: the IC50 (in the experiment with A549 (setting [2]); in experiment [1] (setting [3])) was over 72 µM throughout.

In general, IC50 refers to the concentration that inhibits the measured activity by half.
